ChEMBL document CHEMBL3112535, “Undesired versus designed enzymatic cleavage of linkers for liver targeting” (Bioorg Med Chem Lett, 2014)

What was measured:
Cocaine esterase [1] = biological target: T1, Cocaine esterase (Homo sapiens, UniProt O00748); assay: Metabolic stability of the compound in human intestinal microsomes assessed as carboxylesterase-2-mediated hydrolysis by measuring intrinsic clearance at 1 uM in absence of NADPH; format: ADME, Intestine
T1 sequence (O00748 whole entry): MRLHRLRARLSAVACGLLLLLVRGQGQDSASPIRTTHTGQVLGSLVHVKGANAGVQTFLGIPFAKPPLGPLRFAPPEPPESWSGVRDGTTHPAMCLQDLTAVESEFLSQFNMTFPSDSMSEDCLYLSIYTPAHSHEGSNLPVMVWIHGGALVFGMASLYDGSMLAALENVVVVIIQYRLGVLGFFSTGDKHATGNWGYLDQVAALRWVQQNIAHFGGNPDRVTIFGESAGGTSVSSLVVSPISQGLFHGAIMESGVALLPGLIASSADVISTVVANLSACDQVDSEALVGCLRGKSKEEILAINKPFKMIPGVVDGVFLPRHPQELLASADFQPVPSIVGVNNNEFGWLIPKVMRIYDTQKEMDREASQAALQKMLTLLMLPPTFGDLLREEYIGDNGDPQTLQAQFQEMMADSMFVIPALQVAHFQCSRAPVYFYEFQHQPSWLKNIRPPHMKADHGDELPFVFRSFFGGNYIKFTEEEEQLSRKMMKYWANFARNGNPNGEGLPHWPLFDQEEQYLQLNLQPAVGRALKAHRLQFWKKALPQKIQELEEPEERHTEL
How it was run: (§1)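 Pooled mixed-gender human liver (N = 50) or intestinal (N = 6) microsomes at 0.5 or 0.76 mg/mL final, in 100 mM potassium phosphate pH 7.4, prewarmed 5 min at 37 °C. Substrate 1 µM, n = 2, final DMSO 0.025% and acetonitrile 0.98%. Aliquots taken over 0–60 min into acetonitrile with terfenadine internal standard. Parent loss by LC–MS/MS. CLint = 0.693·(mL incubation)/(t1/2·protein concentration).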

Liver carboxylesterase 1 [2] = biological target: T2, Liver carboxylesterase 1 (Homo sapiens, UniProt P23141); assay: Metabolic stability of the compound in human liver microsomes assessed as carboxylesterase-1-mediated hydrolysis by measuring intrinsic clearance at 1 uM in absence of NADPH; format: ADME; how it was run: as §1
T2 sequence (P23141 whole entry): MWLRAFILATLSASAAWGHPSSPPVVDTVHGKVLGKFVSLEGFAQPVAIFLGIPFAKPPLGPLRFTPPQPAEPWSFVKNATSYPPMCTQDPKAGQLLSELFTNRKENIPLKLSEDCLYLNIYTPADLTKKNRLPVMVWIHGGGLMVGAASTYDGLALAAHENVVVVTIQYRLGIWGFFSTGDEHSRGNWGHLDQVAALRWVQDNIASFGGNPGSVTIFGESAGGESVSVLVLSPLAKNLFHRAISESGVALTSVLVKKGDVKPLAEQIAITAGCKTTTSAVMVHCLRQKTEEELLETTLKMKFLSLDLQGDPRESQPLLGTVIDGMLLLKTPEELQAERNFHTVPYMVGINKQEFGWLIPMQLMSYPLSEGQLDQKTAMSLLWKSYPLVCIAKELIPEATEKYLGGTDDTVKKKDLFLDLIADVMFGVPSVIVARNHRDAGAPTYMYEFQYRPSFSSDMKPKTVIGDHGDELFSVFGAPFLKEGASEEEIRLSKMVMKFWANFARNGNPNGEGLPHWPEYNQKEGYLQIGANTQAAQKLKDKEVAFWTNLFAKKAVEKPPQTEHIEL

Liver carboxylesterase 1 [3] = biological target: T2, Liver carboxylesterase 1; assay: (§2) Metabolic stability of the compound in human liver microsomes assessed as carboxylesterase-1-mediated hydrolysis by measuring half life in absence of NADPH; format: ADME; settings: microsomes; how it was run: as §1
Cocaine esterase [4] = biological target: T1, Cocaine esterase; assay: (§3) Metabolic stability of the compound in human intestinal microsomes assessed as carboxylesterase-2-mediated hydrolysis by measuring half life in absence of NADPH; format: ADME, Intestine; settings: microsomes; how it was run: as §1
Cocaine esterase [5] = biological target: T1, Cocaine esterase; assay: Metabolic stability of the compound assessed as recombinant carboxylesterase-2 (unknown origin)-mediated hydrolysis after 60 mins; format: ADME; settings: 1 h
How it was run: (§4)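 Metabolite identification. Substrate at 10 µM final (DMSO stock diluted in acetonitrile) incubated 1 h at 37 °C, pH 7.4, n = 1, with one of: recombinant CE-1 bactosomes, recombinant CE-2 bactosomes, control E. coli cytosol, or human liver or intestinal microsomes. Quench in acetonitrile, centrifuge, dry supernatant under nitrogen, reconstitute in mobile phase. Metabolite formation read by LC–MS/MS.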

Liver carboxylesterase 1 [6] = biological target: T2, Liver carboxylesterase 1; assay: Metabolic stability of the compound assessed as recombinant carboxylesterase-1 (unknown origin)-mediated hydrolysis after 60 mins; format: ADME; settings: 1 h; how it was run: as §4
carboxylesterase-1 = biological target: T3, carboxylesterase-1 (Homo sapiens, UniProt P23141); assay: as §2; format: ADME; settings: liver microsomes; how it was run: as §1
T3 sequence (P23141 whole entry): T2 sequence (P23141 whole entry)

carboxylesterase-2 = biological target: T4, carboxylesterase-2 (Homo sapiens, UniProt O00748); assay: as §3; format: ADME, Intestine; settings: intestinal microsomes; how it was run: as §1
T4 sequence (O00748 whole entry): T1 sequence (O00748 whole entry)

| SMILES | CL (Cocaine esterase [1]) [µL/min/mg] | CLint (Liver carboxylesterase 1 [2]) [µL/min/mg] | t1/2 (Liver carboxylesterase 1 [3]) [min] | t1/2 (Cocaine esterase [4]) [min] | Stability (Cocaine esterase [5]) | Stability (Liver carboxylesterase 1 [6]) | half-life (carboxylesterase-1) [min] | half-life (carboxylesterase-2) [min] |
| --- | --- | --- | --- | --- | --- | --- | --- | --- |
| COC(=O)NCCCC(C)C(=O)Oc1ccc(Oc2ccc(CN(Cc3ccccc3)c3cccc(NS(C)(=O)=O)c3C)cc2)cc1 (centres undefined) | 2600 | 1000 | 1.3 | 0.53 | – | – | – | – |
| C#CCC(CCCNC(=O)OC)C(=O)Oc1ccc(Oc2ccc(CN(Cc3ccccc3)c3cccc(NS(C)(=O)=O)c3C)cc2)cc1 (centres undefined) | 1700 | 550 | 2.5 | 0.84 | – | – | – | – |
| COC(=O)NCCCC(C)(C)C(=O)Oc1ccc(Oc2ccc(CN(Cc3ccccc3)c3cccc(NS(C)(=O)=O)c3C)cc2)cc1 | 1000 | 240 | 5.7 | 1.4 | – | – | – | – |
| COC(=O)NCCCC(Cc1cn(Cc2ccccc2)nn1)C(=O)Oc1ccc(Oc2ccc(CN(Cc3ccccc3)c3cccc(NS(C)(=O)=O)c3C)cc2)cc1 (centres undefined) | 480 | 140 | 6.7 | 1.9 | Unstable | Stable | – | – |
| COC(=O)NCCCC(CC(C)C)C(=O)Oc1ccc(Oc2ccc(CN(Cc3ccccc3)c3cccc(NS(C)(=O)=O)c3C)cc2)cc1 (centres undefined) | 220 | 82 | – | – | – | – | 17 | 6.3 |
| COC(=O)NCCCC(Cc1ccccc1)C(=O)Oc1ccc(Oc2ccc(CN(Cc3ccccc3)c3cccc(NS(C)(=O)=O)c3C)cc2)cc1 (centres undefined) | 140 | 73 | 19 | 9.9 | – | – | – | – |
| COC(=O)NCCCC(C)(Cc1ccccc1)C(=O)Oc1ccc(Oc2ccc(CN(Cc3ccccc3)c3cccc(NS(C)(=O)=O)c3C)cc2)cc1 (centres undefined) | 43 | 19 | 73 | 32 | Unstable | Stable | – | – |
| C#CCC(CCCNC(=O)OC)C(=O)OCCOc1ccc(Oc2ccc(CN(Cc3ccccc3)c3cccc(NS(C)(=O)=O)c3C)cc2)cc1 (centres undefined) | 1900 | 770 | 1.8 | 0.73 | Unstable | Stable | – | – |
| COC(=O)NCCCC(Cc1cn(Cc2ccccc2)nn1)C(=O)OCCOc1ccc(Oc2ccc(CN(Cc3ccccc3)c3cccc(NS(C)(=O)=O)c3C)cc2)cc1 (centres undefined) | 240 | 170 | 5.3 | 3.8 | Unstable | Stable | – | – |
